Bioassay records (PubChem BioAssay)
Cneo AK release – causes C. neoformans cell lysis. adenylate kinase release luminescence, 4 h; normalised: neutral wells 0, clomiphene wells 100. lysis activity, % at 15 µM. actives 0.2% (n = 360,000). AID 651654;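 active means mean lysis activity across replicates of at least 80%, whatever share of replicates individually reach that level; inactive means mean lysis activity below 80%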
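Material: C. neoformans cells | Amount: Yeast cell density of 5 × 10^6 cells/mL | Medium: Fresh YPD growth medium | Dosing: Single dose | Times: Static 4 h at 37 °C with compound, 1 h detection | Detection: AK luminescence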
Statin myotox sup – protects C2C12 myotubes from simvastatin toxicity. ATP luminescence, 48 h; scaled: DMSO 0, geranylgeraniol control 100. rescue of ATP level, % at 7.49 µM. actives 0.78% (n = 330,000). AID 602340;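 active means mean ATP rescue above about 67%, or every replicate alone reaching that limit, limit read from the data, passing the limit was not always enough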;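 further: myotubes were challenged with 10 µM simvastatin during compound exposure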
SUMO Mot1 rescue – inhibitors of SUMOylation pathway: yeast Mot1-301 growth rescue; S. cerevisiae Mot1-301 growth rescue, ATP luminescence, 38.5C; percent above DMSO median, 100 means doubled; growth rescue, % at 18.8 µM; actives 1% (n = 320,000); AID 2716;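 active means every valid replicate shows activation above 250% relative to neutral control wells; inactive means the rest, any valid replicate at or below 250%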
Efflux pump mplx – antifungal efflux pump inhibition, Nile Red retention; S. cerevisiae Candida pump triplex; inhibition, % at 10 µM; actives 0.44% (n = 330,000);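 active means plate passing quality check with inhibition over a set limit, or well fluorescence over plate mean plus 4 SD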;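 further: Nile Red retained in pooled yeast measured as flow cytometry median fluorescence; higher means more Nile Red kept so more efflux inhibition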
Each line names hits and unclear results; the compound was inactive in the other large screens; ! = repeats disagree. A selection: hits, their analogues and other compounds. The true share with any hit is near 1.8%.

CSc1ccc(-c2nc(CN(C)C3CCOC3)c(C)o2)cc1 (stereo not given)	none
O=C(CN1C(=O)/C(=C\c2ccco2)SC1=S)Nc1ccc(O)cc1C(=O)O	Statin myotox sup 96.1
CCCc1cc(=O)oc2c3c(cc(OCC(=O)NCCCn4ccnc4)c12)OC(C)(C)CC3	SUMO Mot1 rescue 412
Cc1noc(C)c1S(=O)(=O)Nc1ccc2c(c1)C(=O)N([C@@H](C)CO)C[C@@H](C)[C@@H](CN(C)S(=O)(=O)c1ccc(Cl)cc1)OCCCC[C@H](C)O2	Statin myotox sup 140.0 (no result: SUMO Mot1 rescue, Efflux pump mplx)
c1coc(CN2CNc3nc4ccccc4n3C2)c1	none (no result: Cneo AK release, Statin myotox sup)
Cc1cccc(NC2=NC3(CCCCC3)N=C(N)N2)c1	none
COC(=O)c1ccccc1NC(=O)Nc1ncccc1C	none (no result: Cneo AK release)
CCCNC(=O)Cc1c(O)c2ccccc2[nH]c1=O	Statin myotox sup 108 (no result: Cneo AK release)
COc1ccc(CCN2C(=O)C3C(C2=O)C2C=CC3C23CC3)cc1OC (stereo not given)	Statin myotox sup 118
O=C(Cc1coc(-c2ccc(F)cc2)n1)Nc1ccccc1	Statin myotox sup 106
N#C[C@H]1[C@@H](c2ccc(C#CCC3CCCC3)cc2)[C@@H](CO)N1C(=O)c1ccccn1	Cneo AK release 111 (no result: SUMO Mot1 rescue, Efflux pump mplx)
CCOC(=O)N1CCN(C(=O)Cn2ncc3c2-c2ccccc2OC3)CC1	SUMO Mot1 rescue 357
O=c1c2c([nH]c3ccc(Br)cc13)CCCC2	Statin myotox sup 126.3
CC(=O)N(C)c1ccc(OCC(O)COc2ccc(N(C)C(C)=O)cc2)cc1	Statin myotox sup 125.3
COc1ccc(N=C2O/C(=C/c3sc(=S)n(CC4CCCO4)c3O)N=C2C#N)cc1 (stereo not given)	none (no result: Statin myotox sup)
CCc1nc2ccc(C(=O)NCc3ccccc3)cc2nc1CC	none (no result: Cneo AK release, Statin myotox sup)
COc1cc(S(=O)(=O)N2CCN(C)CC2)ccc1Cl	none
CCCCc1ccc(NC(=S)NCCN2CCOCC2)cc1	SUMO Mot1 rescue 731.4 (no result: Cneo AK release, Statin myotox sup)
COc1ccc(CNC(=O)COc2cc3c(c4oc(=O)cc(C)c24)CCC(C)(C)O3)cc1OC	SUMO Mot1 rescue 334
Cc1ccc(NC(=O)c2cnc(SCC(=O)NCC3CCCO3)n(C)c2=O)cc1C (stereo not given)	none
O=C(NC(=S)NNS(=O)(=O)c1ccc(Cl)cc1)c1cccnc1	none (no result: Cneo AK release, Statin myotox sup)
Cc1c(C(Nc2ccccn2)c2ccccc2)c(=O)n(-c2ccccc2)n1C (stereo not given)	Statin myotox sup 80.8
COc1cccc(C(=O)OCC(=O)N2CCc3ccccc32)c1OC	none (no result: SUMO Mot1 rescue, Efflux pump mplx)
CCN(C(=O)COC(=O)c1ccccc1NC(=O)c1ccco1)C1CCS(=O)(=O)C1 (stereo not given)	SUMO Mot1 rescue 418
COc1ccccc1[C@@]1(C)ON(c2ccccc2C(F)(F)F)C1=O	SUMO Mot1 rescue 326
CCCC(=O)N(CCN1CCOCC1)c1nc2cc(C)c(C)cc2s1	none
Cc1cc(NC(=O)c2ccc(Cl)c(S(=O)(=O)N3CCOCC3)c2)no1	Statin myotox sup 128
COc1ccc(CN(C(=O)c2ccco2)c2ccc(C)c(C)c2)cc1	SUMO Mot1 rescue 403
O=C1O/C(=C/C(=O)N2CCOCC2)c2ccccc21	Statin myotox sup 74 (no result: SUMO Mot1 rescue)
OC1(c2ccccc2)CCN(Cc2ccccc2)C2CCCCC21 (stereo not given)	none
Cc1ccc(-c2noc(CCC(=O)NCCCN3CCN(c4cccc(Cl)c4)CC3)n2)cc1	none
C=CCc1cccc(OC)c1OCCOCCNCCO	Statin myotox sup 82.8
C=CCC(O)(CCN1CCCCC1)c1ccccc1 (stereo not given)	Statin myotox sup 88.3
CCC(=O)N1[C@@H]2Cn3c(ccc(C4=CCCCC4)c3=O)[C@H]1[C@@H](C(=O)N[C@H](C)c1ccccc1)[C@@H]2CO	Cneo AK release 93 (no result: SUMO Mot1 rescue, Efflux pump mplx)
O=C(CN1CCCC1)NN=C(c1ccccc1)c1ccccc1	SUMO Mot1 rescue 392 (no result: Cneo AK release, Statin myotox sup)
CCCN1CN(Cc2ccco2)c2nc3ccccc3n2C1	Statin myotox sup 89
CC(=O)c1ccc(N2CCN(C(=O)CCCn3c(=S)[nH]c4cc5c(cc4c3=O)OCO5)CC2)cc1	SUMO Mot1 rescue 298.0
CCC(C)[C@H]1COCCS(=O)(=O)N1Cc1ccc(Br)cc1 (stereo not given in full)	Statin myotox sup 117
O=[N+]([O-])c1cc(S(=O)(=O)N2CCCCCC2)ccc1F	SUMO Mot1 rescue 577 (no result: Cneo AK release, Statin myotox sup)
C[C@H]1CN([C@@H](C)CO)C(=O)c2cccc(NC(=O)c3ccncc3)c2O[C@@H]1CN(C)S(=O)(=O)c1ccccc1	none (no result: SUMO Mot1 rescue, Efflux pump mplx)
Cn1c2c(c(=O)n(C)c1=O)CN(Cc1ccc(F)cc1)CN2	none
CCOc1ccccc1NC(=O)COC(=O)C(CC(C)C)N1C(=O)C2CC=CCC2C1=O (stereo not given)	none (no result: Cneo AK release, Statin myotox sup)
Cc1cc(S(=O)(=O)Nc2nc(CN3CCOCC3)nc3sc4c(c23)CCC4)cc(C)c1C	none (no result: SUMO Mot1 rescue, Efflux pump mplx)
Cc1ccc(NC(=O)NC2CCCc3ccccc32)cc1 (stereo not given)	none
COc1ccc(CCNC(=O)c2cccc3c2C(=O)N(C2CCCCC2)C3)cc1OC	none
Cc1ccc(-n2c(C)cc(C(=O)COC(=O)C3=NNC(=O)CC3)c2C)cc1	none
O=P(O)(CCCP(=O)(O)CCc1ccccc1)CCc1ccccc1	none
CC(C)NC(=O)N1CC[C@@H]2[C@@H](CO)N(C)c3ccc(-c4cccc(F)c4)cc3[C@@H]21	Cneo AK release 92 (no result: SUMO Mot1 rescue, Efflux pump mplx)
O=C(O)Cc1ccc(NC(=O)C2CC=CCC2C(=O)O)cc1 (stereo not given)	SUMO Mot1 rescue 625 (no result: Cneo AK release, Statin myotox sup)
C[C@@H]1CN([C@H](C)CO)S(=O)(=O)c2ccc(C#CC3CC3)cc2O[C@H]1CN(C)C(=O)Nc1cc(F)ccc1F	none (no result: Cneo AK release, SUMO Mot1 rescue, Efflux pump mplx)
CC(C)OCC(O)CN (stereo not given)	Statin myotox sup 97
COc1ccccc1C(=O)N1CCC(C(=O)c2ccc(F)cc2)CC1	Statin myotox sup 84
O=[N+]([O-])c1c(Nc2ccccn2)cc(Cl)c2nonc12	Efflux pump mplx 11.1 (no result: Cneo AK release, Statin myotox sup)
COC(=O)c1sc(NC(=O)c2ccc([N+](=O)[O-])o2)c(C#N)c1C	none (no result: Cneo AK release)
CC(=O)Nc1ccc(S(=O)(=O)NNc2ccc([N+](=O)[O-])cc2)cc1	SUMO Mot1 rescue 296
O=C(O)c1ccc(C(=O)c2ccc3c(c2)C(=O)N(Cc2ccco2)C3=O)cc1	Statin myotox sup 110
O=C(CCN1CCOCC1)NNC(=O)Nc1cccc(C(F)(F)F)c1	none
CCOC(=O)N1CCN(C(=O)COc2ccc(S(=O)(=O)NC3CCCCC3)cc2C)CC1	Statin myotox sup 115.7
COc1ccc(OCC(=O)Nc2nnc(S(=O)(=O)N3CCCCCC3)s2)cc1	Statin myotox sup 112.6
Cc1ccc(S(=O)(=O)Nc2ccc3c(c2)C(=O)N([C@@H](C)CO)C[C@@H](C)[C@@H](CN(C)S(=O)(=O)c2ccc(Cl)cc2)OCCCC[C@H](C)O3)cc1	Cneo AK release 100.7 (no result: Statin myotox sup, SUMO Mot1 rescue, Efflux pump mplx)
CN(CC(=O)NCc1ccncc1)S(=O)(=O)c1ccc(Cl)cc1	none (no result: Cneo AK release, Statin myotox sup)
Cc1cc(=O)oc(C)c1C(=O)Nc1cccc2nonc12	SUMO Mot1 rescue 323.7 (no result: Cneo AK release)
